Measured values gathered from unrelated publications.
Protocols differ between the studies behind these lines.
FGFR4: Fibroblast growth factor receptor 4 (FGFR4, Homo sapiens, UniProt P22455)

CNc1cccc2cc(C(=O)Nc3ccc(C(=O)O)cc3)c(=O)[nH]c12
inhibition (FGFR4; enzyme activity, inhibitor; 10 µM): 2.6%

CC/C(=N\NC(=O)NCc1cccc(O)c1)c1ccc(O)c(C)c1O
inhibition (Fibroblast growth factor receptor 4 (FGFR4, Homo sapiens, UniProt P22455, V550L); enzyme activity, inhibitor; 0.1 µM): 3.5%

CC(C)(C)c1nc(-c2cccc(NS(=O)(=O)c3c(F)cccc3F)c2F)c(-c2ccnc(N)n2)s1
remaining activity (FGFR4; enzyme activity, inhibitor, radiometric; 1 µM): 93%

Cc1cc(NC(=O)c2cccc3cc(-c4cccc5[nH]nc(N)c45)ccc23)ccc1F
activity vs control (FGFR4; enzyme activity, inhibitor; 0.1 µM): 101%

CNC(=O)c1cc(Oc2ccc(NC(=O)Nc3ccc(Cl)c(C(F)(F)F)c3)cc2)ccn1
inhibition (FGFR4; enzyme activity, inhibitor; 10 µM): 47%

O=C(N1CCS(=O)(=O)CC1)N1C[C@H](c2ccc(OC(F)(F)F)cc2)C[C@H](c2nc(C3CC3)no2)C1
remaining binding (FGFR4; cell-free assay, competition with immobilised ligand; 1 µM): 100%

CCN(CC)c1ccc(C2=NNC(=O)CC2C)cc1[N+](=O)[O-] (centres unmarked)
remaining activity (FGFR4; enzyme activity, inhibitor; 10 µM): 93%

Nc1ncnc2occ(-c3ccc(NC(=O)Nc4cc(C(F)(F)F)ccc4F)cc3)c12
remaining signal (FGFR4; cell-free assay; 20 µM): 0.1%

C=CC(=O)Nc1cc(Nc2nccc(Nc3cc(Cl)c(F)cc3C(C)(C)O)n2)c(OC)cc1N1CC[C@@H](N(C)C)C1
inhibition (FGFR4; enzyme activity, inhibitor; 1 µM): 2%

O=C1Nc2ccc(Cl)cc2C1=Cc1cc(Cl)c(O)c(Cl)c1
remaining signal (FGFR4; cell-free assay; 0.5 µM): 98%

CN(C)CC#Cc1ccc(OCCCc2sc(N3CCc4cccc(C(=O)Nc5nc6ccccc6s5)c4C3)nc2C(=O)O)c(F)c1
remaining binding (FGFR4; cell-free assay, competition with immobilised ligand; 1 µM): 100%

O=C(Nc1cnn(-c2csc(C(=O)NC3COC3)c2)c1)Nc1ccccc1Cl
remaining activity (FGFR4; enzyme activity, inhibitor; 5 µM): 88.2%

CC(=O)N1CCC(c2ccc(C(=O)NC3=NCCN3)cc2C(F)(F)F)CC1
remaining binding (FGFR4; cell-free assay, competition with immobilised ligand; 1 µM): 88%

CCCS(=O)(=O)Nc1ccc(F)c(C(=O)c2c[nH]c3ncc(-c4ccc(Cl)cc4)cc23)c1F
inhibition (FGFR4; enzyme activity, inhibitor; 1 µM): < 10%

CC(C)(O)c1cncc(-c2nc3ccc(F)cc3n2C2CC2)c1
remaining binding (FGFR4; cell-free assay, competition with immobilised ligand; 1 µM): 100%

CCCOc1ccc(OC)c(F)c1C(=O)c1ccc(C(=O)N[C@@H]2CNC[C@H]2NC(=O)c2ccc3[nH]ncc3c2)cc1
remaining activity (FGFR4; enzyme activity, inhibitor; 10 µM): 75%

COc1cc(-c2cn(C3CCc4c(F)cccc4N(CC(F)(F)F)C3=O)nn2)ccc1-n1cnc(C)c1 (centres unmarked)
remaining binding (FGFR4; cell-free assay, competition with immobilised ligand; 1 µM): 100%

CCN(CC)CCNC(=O)c1c(C)[nH]c(/C=C2\C(=O)Nc3ccc(F)cc32)c1C
inhibition (FGFR4; enzyme activity, inhibitor; 0.3 µM): -11%

C[C@@]1(Cc2ccc(C#N)cc2)C(=O)N(c2cc(Cl)cc(Cl)c2)c2ncc(C(=O)NC3(c4nc(C5CCC5)no4)CC3)n21
remaining binding (FGFR4; cell-free assay, competition with immobilised ligand; 1 µM): 96%

COc1cc2nccc(Oc3ccc(NC(=O)c4c5n(n(-c6ccc(F)cc6)c4=O)CCCC5)cc3)c2cc1OC
inhibition (FGFR4; enzyme activity, inhibitor; 0.1 µM): 5%

NS(=O)(=O)c1cc(NC(=O)C2(c3ccccc3Cl)CC2)ccc1Oc1cccc(Cl)c1
remaining binding (FGFR4; cell-free assay, competition with immobilised ligand; 1 µM): 100%

Cc1ccc(Nc2nccc(N(C)c3ccc4c(C)n(C)nc4c3)n2)cc1S(N)(=O)=O
remaining signal (FGFR4; cell-free assay; 0.5 µM): 68.3%

COc1cc2ncnc(Nc3ccc(Oc4ccccc4)c(C)c3C)c2cc1OC
inhibition (FGFR4; enzyme activity, inhibitor; 1 µM): -1%
